We go through 26 compounds from ChEMBL document CHEMBL1140662, “Benzo[b]thiophene-based histone deacetylase inhibitors” (Bioorg Med Chem Lett, 2007).

The nature of assay [1]: Antiproliferative activity against mouse SC9 cells. Type of assay: functional, cell-based. The method in brief:
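Murine erythroleukemia SC-9 cells were exposed to vehicle or increasing compound concentrations for 48 h, and proliferation was read by MTS assay. IC50 values are means of three experiments.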

Assay [2] addresses T1, Histone deacetylase 1 (Homo sapiens, UniProt Q13547). Kind of assay: Inhibition of HDAC1. The method in brief: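 Epitope-tagged human HDAC1 complex, immuno-purified from stably expressing mammalian cells, tested against a commercial HDAC substrate. IC50 values are means of three experiments.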
The target in assay [3] is T1, Histone deacetylase 1. Kind of assay: Inhibition of HDAC1 at 10 uM.

T1 sequence (Q13547 whole entry): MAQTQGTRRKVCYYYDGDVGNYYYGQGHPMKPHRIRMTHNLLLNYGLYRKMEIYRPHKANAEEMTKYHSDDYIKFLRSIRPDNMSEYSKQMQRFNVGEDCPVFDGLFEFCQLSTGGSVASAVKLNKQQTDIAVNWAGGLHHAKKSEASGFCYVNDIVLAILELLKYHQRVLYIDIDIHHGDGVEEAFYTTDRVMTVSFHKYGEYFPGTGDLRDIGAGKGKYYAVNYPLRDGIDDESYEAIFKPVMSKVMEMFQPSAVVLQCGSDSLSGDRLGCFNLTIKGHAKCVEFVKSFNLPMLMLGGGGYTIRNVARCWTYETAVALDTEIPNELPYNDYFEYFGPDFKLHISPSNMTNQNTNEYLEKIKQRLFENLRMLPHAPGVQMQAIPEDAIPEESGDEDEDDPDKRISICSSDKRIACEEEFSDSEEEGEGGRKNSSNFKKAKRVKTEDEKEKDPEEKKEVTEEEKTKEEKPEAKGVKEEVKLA

In assay [1], `COC(=O)c1ccc2cc(C(=O)NO)sc2c1` had an IC50 of 13900 nM. On to `O=C(Cc1ccccc1)NCc1ccc2cc(C(=O)NO)sc2c1`, for which the IC50 in assay [1] was 1220 nM; against Histone deacetylase 1 [2], 70 nM.

As to `O=C(CCc1ccccc1)Nc1ccc2cc(C(=O)NO)sc2c1`, the half-inhibitory concentration (IC50) in assay [1] amounted to 5580 nM; on Histone deacetylase 1 [2] it was 55 nM. Take `O=C(NCc1ccc2cc(C(=O)NO)sc2c1)c1ccccc1`: the IC50 is 190 nM in assay [1] and 10 nM on Histone deacetylase 1 [2]. With `O=C(Nc1ccc2cc(C(=O)NO)sc2c1)c1ccccc1`, the concentration for half-maximal inhibition (IC50) in assay [1] came out at 2900 nM. As to `COc1ccc(CC(=O)Nc2ccc3cc(C(=O)NO)sc3c2)cc1`, the 50% inhibitory concentration (IC50) was determined as 205 nM in assay [1] and 20 nM on Histone deacetylase 1 [2]. As for `O=C(Nc1ccccc1)c1ccc2sc(C(=O)NO)cc2c1`, the values for the half-inhibitory concentration (IC50) (in assay [1]; at Histone deacetylase 1 [2]) were 6140 nM and 600 nM, respectively.

As to `CC[C@@H](C(=O)Nc1ccc2cc(C(=O)NO)sc2c1)c1ccccc1`, the half-inhibitory concentration (IC50) in assay [1] was determined as 530 nM; against Histone deacetylase 1 [2], 60 nM. As to `O=C(NO)c1csc2ccccc12`, the inhibition against Histone deacetylase 1 [3] is 38%. Regarding `O=C(NCc1ccccc1)c1ccc2sc(C(=O)NO)cc2c1`, the IC50 in assay [1] was 1700 nM; against Histone deacetylase 1 [2] it was 75 nM. For `CCC(C(=O)Nc1ccc2cc(C(=O)NO)sc2c1)c1ccccc1` (stereo unspecified), the concentration for half-maximal inhibition (IC50) in assay [1] is 225 nM; on Histone deacetylase 1 [2] it was 40 nM. Regarding `O=C(Cc1ccccc1)Nc1ccc2sc(C(=O)NO)cc2c1`, the IC50 in assay [1] was 1160 nM; against Histone deacetylase 1 [2], 30 nM.

For the compound `O=C(NO)c1cc2cc(CNc3ccccc3)ccc2s1`, the IC50 is 4870 nM in assay [1] and 175 nM against Histone deacetylase 1 [2]. For `O=C(NCc1ccccc1)c1ccc2cc(C(=O)NO)sc2c1`, the values for the 50% inhibitory concentration (IC50) (in assay [1]; on Histone deacetylase 1 [2]) were 1100 nM and 55 nM, respectively. For `O=C(NC(c1ccccc1)c1ccccc1)c1ccc2cc(C(=O)NO)sc2c1`, the IC50 was found to be 2960 nM in assay [1] and 285 nM against Histone deacetylase 1 [2].

Turning to `CC[C@H](C(=O)Nc1ccc2cc(C(=O)NO)sc2c1)c1ccccc1`, the IC50 in assay [1] amounted to 140 nM; against Histone deacetylase 1 [2], 20 nM.

As for `O=C(NO)c1ccsc1`, the IC50 against Histone deacetylase 1 [2] was found to be 9700 nM. With `O=C(NCCc1ccccc1)c1ccc2sc(C(=O)NO)cc2c1`, the IC50 came to 5330 nM in assay [1] and 155 nM on Histone deacetylase 1 [2]. As for `O=C(NO)c1cc2ccc(CNCc3ccccc3)cc2s1`, the half-inhibitory concentration (IC50) in assay [1] stood at 160 nM; at Histone deacetylase 1 [2], 50 nM. `O=C(NO)c1cccs1`: the half-maximal inhibitory concentration (IC50) at Histone deacetylase 1 [2] came to 6600 nM. `O=C(NO)c1cc2cc(CNCCc3ccccc3)ccc2s1`: the half-inhibitory concentration (IC50) in assay [1] came out at 945 nM; against Histone deacetylase 1 [2], 200 nM. Regarding `O=C(Cc1ccccc1)Nc1ccc2cc(C(=O)NO)sc2c1`, the half-maximal inhibitory concentration (IC50) in assay [1] came out at 220 nM; on Histone deacetylase 1 [2], 10 nM. For the compound `O=C(NO)c1cc2ccc(CNCCc3ccccc3)cc2s1`, the IC50 in assay [1] turned out to be 455 nM; on Histone deacetylase 1 [2] it was 128 nM. In the case of `O=C(NO)c1cc2ccc(CNc3ccccc3)cc2s1`, the concentration for half-maximal inhibition (IC50) in assay [1] was 1780 nM; at Histone deacetylase 1 [2] it was 45 nM.

Consider `O=C(Cc1ccc(F)cc1)Nc1ccc2cc(C(=O)NO)sc2c1`, for which the half-maximal inhibitory concentration (IC50) in assay [1] stood at 230 nM; on Histone deacetylase 1 [2] it was 20 nM.

`O=C(NO)c1cc2cc(CNCc3ccccc3)ccc2s1` had a concentration for half-maximal inhibition (IC50) in assay [1] of 475 nM.

Usually IC50 stands for the concentration that gives 50% inhibition. By inhibition is commonly meant the percentage by which the read-out fell short of the control. A lower inhibition goes with a response near the control.
